Tests used:
Type in all cases: functional
Mus musculus [1] = assay: Antitumor activity was determined for median survival of mice against P-388 leukemia in mice at a dose of 320 mg/kg
Procedure, shortened: (§1)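 Male B6D2F1J mice implanted ip with 10⁶ P-388 cells on day 0; test agents given ip on days 1–4 (qd × 4) in sterile saline, or in 10% Tween 80 for the lipophilic thioether. Groups of 5 treated mice, with 10–17 untreated controls per experiment. Mice weighed on days 1 and 7 to give the 7-day weight change in g and %. Survival recorded in days as median and range.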

Mus musculus [2] = assay: Antitumor activity was determined for average weight on day 1 against P-388 leukemia in mice at a dose of 160 mg/kg
Procedure, shortened: (§2)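 Male B6D2F1J mice given 10⁶ P-388 cells ip on day 0, then treated ip once daily on days 1-4 (qd × 4), 5 mice per dose group. Compounds dosed in sterile saline, except one lipophilic thioether given in 10% Tween 80. Mice weighed on days 1 and 7; mean weight per mouse on day 1 and 7-day weight change reported in g and as percent.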

Mus musculus [3] = assay: Antitumor activity was determined for 7-day average percent weight change against P-388 leukemia in mice at a dose of 640 mg/kg; procedure, shortened: as §2
L1210 = assay: Evaluated for cytotoxicity against L1210 mouse leukemia cells; settings: read-out: ID50 (the source's name)
Procedure, shortened: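 L1210 murine leukemia cells in Eagle's minimal essential medium with 15% fetal calf serum, streptomycin (100 μg/mL), penicillin (100 units/mL) and 0.05 mM 2-mercaptoethanol. Cells counted by Coulter counter after 48 h exposure. ID50 is the 50% growth-inhibitory dose. Triplicate assays, standard deviation ±10%.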

Mus musculus [4] = assay: Antitumor activity was determined for 7-day average percent weight change against P-388 leukemia in mice at a dose of 80 mg/kg; procedure, shortened: as §2
Mus musculus [5] = assay: Antitumor activity was determined for average 7-day weight change against P-388 leukemia in mice at a dose of 160 mg/kg; procedure, shortened: as §2
Mus musculus [6] = assay: Percent increase in life span against P-388 leukemia in mice was determined at a dose of 320 mg/kg; settings: P388
Procedure, shortened: (§3)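 Male B6D2F1J mice, 5 per dose group, received 10⁶ P-388 cells ip on day 0. Dosing was ip qd × 4 on days 1-4 in sterile saline, or 10% Tween 80 for the butyl thioether. Median survival times of treated (T) and untreated control (C, 10-17 mice) groups were compared: %ILS = [(T/C) − 1]100. Weights taken on days 1 and 7.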

Mus musculus [7] = assay: Antitumor activity was determined for median survival of mice against P-388 leukemia in mice at a dose of 640 mg/kg; procedure, shortened: as §1
Mus musculus [8] = assay: Percent increase in life span against P-388 leukemia in mice was determined at a dose of 160 mg/kg; settings: P388; procedure, shortened: as §3
Mus musculus [9] = assay: Antitumor activity was determined for 7-day average percent weight change against P-388 leukemia in mice at a dose of 40 mg/kg; procedure, shortened: as §2
Mus musculus [10] = assay: Antitumor activity was determined for survival range of mice against P-388 leukemia in mice at a dose of 160 mg/kg; procedure, shortened: as §1
Mus musculus [11] = assay: Antitumor activity was determined for survival range of mice against P-388 leukemia in mice at a dose of 80 mg/kg
Procedure, shortened: (§4)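 Male B6D2F1J mice, 5 per dose group, implanted ip with 10⁶ P-388 leukemia cells on day 0. Drug given ip daily on days 1-4 (qd × 4) in sterile saline, or in 10% Tween 80 for the butyl thioether. Survival range recorded in days. Untreated control groups had 10-17 animals per experiment. Mice weighed on days 1 and 7.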

Mus musculus [12] = assay: Antitumor activity was determined for average weight on day 1 against P-388 leukemia in mice at a dose of 80 mg/kg
Procedure, shortened: (§5)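 Male B6D2F1J mice, groups of 5, inoculated ip with 10⁶ P-388 cells on day 0. Drug given ip on days 1-4 (qd × 4) in sterile saline, or in 10% Tween 80 for the poorly water-soluble thioether. Average weight per mouse recorded on day 1, with reweighing on day 7 for percent weight change. Untreated control groups had 10-17 animals per experiment.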

Mus musculus [13] = assay: Percent increase in life span against P-388 leukemia in mice was determined at a dose of 80 mg/kg; settings: P388; procedure, shortened: as §3
Mus musculus [14] = assay: Antitumor activity was determined for survival range of mice against P-388 leukemia in mice at a dose of 640 mg/kg; procedure, shortened: as §1
Mus musculus [15] = assay: Antitumor activity was determined for average 7-day weight change against P-388 leukemia in mice at a dose of 80 mg/kg; procedure, shortened: as §2
Mus musculus [16] = assay: Percent increase in life span against P-388 leukemia in mice was determined at a dose of 640 mg/kg; settings: P388; procedure, shortened: as §3
Mus musculus [17] = assay: Antitumor activity was determined for median survival of mice against P-388 leukemia in mice at a dose of 80 mg/kg; procedure, shortened: as §1
Mus musculus [18] = assay: Antitumor activity was determined for survival range of mice against P-388 leukemia in mice at a dose of 320 mg/kg; procedure, shortened: as §1
Mus musculus [19] = assay: Antitumor activity was determined for 7-day average percent weight change against P-388 leukemia in mice at a dose of 160 mg/kg; procedure, shortened: as §2
Mus musculus [20] = assay: Antitumor activity was determined for average weight on day 1 against P-388 leukemia in mice at a dose of 320 mg/kg; procedure, shortened: as §5
Mus musculus [21] = assay: Antitumor activity was determined for median survival of mice against P-388 leukemia in mice at a dose of 160 mg/kg; procedure, shortened: as §1
Mus musculus [22] = assay: Antitumor activity was determined for 7-day average percent weight change against P-388 leukemia in mice at a dose of 320 mg/kg; procedure, shortened: as §2
Mus musculus [23] = assay: Antitumor activity was determined for average weight on day 1 against P-388 leukemia in mice at a dose of 40 mg/kg; procedure, shortened: as §5
Mus musculus [24] = assay: Antitumor activity was determined for average weight on day 1 against P-388 leukemia in mice at a dose of 640 mg/kg; procedure, shortened: as §5
Mus musculus [25] = assay: Antitumor activity was determined for survival range of mice against P-388 leukemia in mice at a dose of 40 mg/kg; procedure, shortened: as §1
Mus musculus [26] = assay: Antitumor activity was determined for average 7-day weight change against P-388 leukemia in mice at a dose of 40 mg/kg; procedure, shortened: as §2
Mus musculus [27] = assay: Percent increase in life span against P-388 leukemia in mice was determined at a dose of 40 mg/kg; settings: P388; procedure, shortened: as §3
Mus musculus [28] = assay: Antitumor activity was determined for median survival of mice against P-388 leukemia in mice at a dose of 40 mg/kg; procedure, shortened: as §1
Mus musculus [29] = assay: Antitumor activity was determined for average weight on day 1 against P-388 leukemia in mice at a dose of 4 mg/kg; procedure, shortened: as §5
Mus musculus [30] = assay: Antitumor activity was determined for average 7-day weight change against P-388 leukemia in mice at a dose of 4 mg/kg; procedure, shortened: as §2
Mus musculus [31] = assay: Percent increase in life span against P-388 leukemia in mice was determined at a dose of 4 mg/kg; settings: P388; procedure, shortened: as §3
Mus musculus [32] = assay: Antitumor activity was determined for 7-day average percent weight change against P-388 leukemia in mice at a dose of 8 mg/kg; procedure, shortened: as §2
Mus musculus [33] = assay: Antitumor activity was determined for survival range of mice against P-388 leukemia in mice at a dose of 4 mg/kg; procedure, shortened: as §1
Mus musculus [34] = assay: Antitumor activity was determined for 7-day average percent weight change against P-388 leukemia in mice at a dose of 4 mg/kg; procedure, shortened: as §2
Mus musculus [35] = assay: Antitumor activity was determined for median survival of mice against P-388 leukemia in mice at a dose of 4 mg/kg; procedure, shortened: as §1
Mus musculus [36] = assay: Antitumor activity was determined for average 7-day weight change against P-388 leukemia in mice at a dose of 8 mg/kg; procedure, shortened: as §2
Mus musculus [37] = assay: Antitumor activity was determined for average weight on day 1 against P-388 leukemia in mice at a dose of 8 mg/kg; procedure, shortened: as §5
Mus musculus [38] = assay: Percent increase in life span against P-388 leukemia in mice was determined at a dose of 8 mg/kg; settings: P388; procedure, shortened: as §3
Mus musculus [39] = assay: Percent increase in life span against P-388 leukemia in mice was determined at a dose of 2 mg/kg; settings: P388; procedure, shortened: as §3
Mus musculus [40] = assay: Antitumor activity was determined for median survival of mice against P-388 leukemia in mice at a dose of 8 mg/kg; procedure, shortened: as §1
Mus musculus [41] = assay: Antitumor activity was determined for average weight on day 1 against P-388 leukemia in mice at a dose of 2 mg/kg; procedure, shortened: as §5
Mus musculus [42] = assay: Antitumor activity was determined for average 7-day weight change against P-388 leukemia in mice at a dose of 2 mg/kg; procedure, shortened: as §2
Mus musculus [43] = assay: Antitumor activity was determined for survival range of mice against P-388 leukemia in mice at a dose of 2 mg/kg; procedure, shortened: as §1
Mus musculus [44] = assay: Antitumor activity was determined for survival range of mice against P-388 leukemia in mice at a dose of 8 mg/kg; procedure, shortened: as §4
Mus musculus [45] = assay: Antitumor activity was determined for median survival of mice against P-388 leukemia in mice at a dose of 2 mg/kg; procedure, shortened: as §1
Mus musculus [46] = assay: Antitumor activity was determined for 7-day average percent weight change against P-388 leukemia in mice at a dose of 2 mg/kg; procedure, shortened: as §2
Mus musculus [47] = assay: Antitumor activity was determined for average 7-day weight change against P-388 leukemia in mice at a dose of 640 mg/kg; procedure, shortened: as §2
Mus musculus [48] = assay: Antitumor activity was determined for average 7-day weight change against P-388 leukemia in mice at a dose of 320 mg/kg; procedure, shortened: as §2

Row | Compound | Survival median (Mus musculus [1]) | Average weight (Mus musculus [2]) [g mouse-1] | Weight change (Mus musculus [3]) [%] | IC50 (L1210) [µM] | Weight change (Mus musculus [4]) [%] | Average weight (Mus musculus [5]) [g mouse-1] | ILS at 320 mg/kg (Mus musculus [6]) [%] | Survival median (Mus musculus [7]) | ILS at 160 mg/kg (Mus musculus [8]) [%] | Survival range (Mus musculus [10]) | Survival range (Mus musculus [11]) | Average weight (Mus musculus [12]) [g mouse-1] | ILS at 80 mg/kg (Mus musculus [13]) [%] | Survival range (Mus musculus [14]) | Average weight (Mus musculus [15]) [g mouse-1] | ILS at 640 mg/kg (Mus musculus [16]) [%] | Survival median (Mus musculus [17]) | Survival range (Mus musculus [18]) | Weight change (Mus musculus [19]) [%] | Average weight (Mus musculus [20]) [g mouse-1] | also measured
1 | O=c1[nH]c(=O)n(C2OC[C@@H](O)[C@H]2O)cc1F (stereo partly drawn) | 17 | 24.2 | -9 | 130 | 11 | 1.6 | 41 | 21 | 25 | 14 | 11 | 24.2 | 16 | 17 | 2.6 | 75 | 14 | 16 | 8 | 25.8 | Weight change (Mus musculus [9]): 12%; Survival median (Mus musculus [21]): 15; Weight change (Mus musculus [22]): 1%; Average weight (Mus musculus [23]): 25.2 g mouse-1; Average weight (Mus musculus [24]): 25.6 g mouse-1; Survival range (Mus musculus [25]): 12; Average weight (Mus musculus [26]): 3 g mouse-1; ILS at 40 mg/kg (Mus musculus [27]): 0%; Survival median (Mus musculus [28]): 12
2 | O=c1[nH]c(=O)n([C@@H]2O[C@H](CO)[C@@H](O)[C@H]2O)cc1F [5-FLUOROURIDINE] |  |  |  | 0.0024 |  |  |  |  |  |  |  |  |  |  |  |  |  |  |  |  | Average weight (Mus musculus [29]): 26.4 g mouse-1; Average weight (Mus musculus [30]): -3.2 g mouse-1; ILS at 4 mg/kg (Mus musculus [31]): 75%; Weight change (Mus musculus [32]): -23%; Survival range (Mus musculus [33]): 18; Weight change (Mus musculus [34]): -12%; Survival median (Mus musculus [35]): 21; Average weight (Mus musculus [36]): -6 g mouse-1; Average weight (Mus musculus [37]): 25.8 g mouse-1; ILS at 8 mg/kg (Mus musculus [38]): 91%; ILS at 2 mg/kg (Mus musculus [39]): 66%; Survival median (Mus musculus [40]): 23; Average weight (Mus musculus [41]): 26 g mouse-1; Average weight (Mus musculus [42]): 1.2 g mouse-1; Survival range (Mus musculus [43]): 18; Survival range (Mus musculus [44]): 21; Survival median (Mus musculus [45]): 20; Weight change (Mus musculus [46]): 5%
3 | C[C@H]1O[C@@H](n2cc(F)c(=O)[nH]c2=O)[C@H](O)[C@@H]1O [DOXIFLURIDINE] | 17 | 26.8 | -21 | 140 | 7 | 0.4 | 54 | 17 | 36 | 14 | 11 | 28.6 | 18 | 9 | 2.2 | 54 | 13 | 15 | 2 | 26.2 | Average weight (Mus musculus [47]): -5.6 g mouse-1; Average weight (Mus musculus [48]): -1.4 g mouse-1; Survival median (Mus musculus [21]): 15; Weight change (Mus musculus [22]): -5%; Average weight (Mus musculus [24]): 27 g mouse-1

— ChEMBL document CHEMBL1122125, “Synthesis and in vivo antitumor activity of potential 5-fluorouracil prodrugs” (1982)
